Paper PMC3076580 (Investigational New Drugs, 2010)
One block for each molecule: values may come before it.

Legend:
[1] = biological target: purified deoxycytidine deaminase (dCDA) (Homo sapiens, UniProt P32320); test: Deoxycytidine deaminase activity; assay type: biochemical; settings: 37°C; for deamination as substrate of dCDA: 500 μM substrate, no inhibitor
Summary of the method: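 Purified dCDA (source not stated) run at 37°C with 500 μM dCyd or gemcitabine as substrate and 500 μM competing compound. Every run included a blank (no substrate or inhibitor) and a substrate-only control. Stopped after 15 or 25 min with 40% w/v TCA, then neutralised with trioctylamine/trichlorotrifluoroethane […]. Substrates and the deoxyuridine or difluorodeoxyuridine products measured by reversed-phase HPLC. Unpaired t-test.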

[2] = tested on: MA-11 breast cancer xenograft; test: Xenograft testing, ip; assay type: in vivo, nude mice; settings: MA-11, ip at MTD
Summary of the method: (§1)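 Female BALB/c nude mice anaesthetised with propanidid 5 mg/10 g ip. Tumour fragments (~2 mm cubes) implanted sc in each flank. Treatment started at minimum diameter 4 mm (32 mm3): liposomal test compound or gemcitabine ip q3dx5 at MTD. RTV = Vx/V0 ×100, group median. T/C = treated/control RTV ×100; SGD counts doubling times gained. Deaths within 2 weeks after the last dose counted as toxic. Mann–Whitney U, p<0.05.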

[3] = tested on: MiaPaCa-2 pancreatic cancer xenograft; test: Xenograft testing, ip; assay type: in vivo, nude mice; settings: MiaPaCa-2, ip every third day for five doses at MTD
Summary of the method: as §1

L1210/L5 cells = test: Growth inhibition, cell counting, 72 h exposure; assay type: cell-based, murine; settings: Mus musculus, L1210, 72 h
Summary of the method: (§2)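 Suspension cells in RPMI-1640 with 10% FCS. L5/L4A6 medium had 60 μM 2-mercaptoethanol and 250 ng/ml gentamicin; BCLO had 3.2 mM glutamine and gentamicin; Bara-C had 5% FCS plus 5% rat serum. Seeding: 50,000 (L5), 100,000 (L4A6), 150,000 (BCLO) or 175,000 (Bara-C) cells/well. Drug (final 2.10−10 to 10−3 M) added at plating; counted at 72 h. IC50 interpolated against 0%/100% controls.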

[4] = tested on: TAX II-1 malignant fibrous histiocytoma xenograft; test: Xenograft testing, ip; assay type: in vivo, nude mice; settings: TAX II-1, ip at MTD
Summary of the method: as §1

[5] = tested on: L4A6 cells (cytarabine resistant L1210 variant); test: Growth inhibition, cell counting, 72 h exposure; assay type: cell-based, murine; settings: Mus musculus, L1210, 72 h
Summary of the method: as §2

LOX cells = test: Growth inhibition with or without nucleoside transport inhibitors; assay type: cell-based; settings: Homo sapiens
Summary of the method: (§3)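 Cells grown in suspension in RPMI-1640-based medium and plated at 2.5.105 cells/ml. NBMPR (100 μM) or dipyridamole (4 μg/ml) was present or absent, with serial dilutions of test compound or gemcitabine. Cells counted after 72 h. Growth set relative to plated cells (0%) and untreated 72 h cells (100%). IC50 read from a straight-line interpolated curve.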

MOLT4/C8 cells = test: as above; assay type: cell-based; settings: Homo sapiens
Summary of the method: as §3

[6] = tested on: PANC-1 pancreatic cancer xenograft; test: Xenograft testing, ip; assay type: in vivo, nude mice; settings: PANC-1, ip every third day for five doses at MTD
Summary of the method: as §1

[7] = tested on: AG6000 cells (gemcitabine resistant A2780 variant, dCK deficient); test: Growth inhibition, SRB assay, 72 h exposure; assay type: cell-based; settings: Homo sapiens, AG6000, 72 h
Summary of the method: (§4)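 Monolayer cells seeded on day 1 at 6,000 (A2780), 18,000 (AG6000) or 8,000 (C26-G) cells/well. Drug dilutions added on day 2, final 2.10−10 to […], from a 20 mM DMSO stock (DMSO ≤1%). After 72 h, fixed with ice-cold TCA for 60 min and stained with sulforhodamine B. Relative growth taken from OD versus control wells. IC50 interpolated from straight-line curves.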

[8] = tested on: H-146 small cell lung cancer xenograft; test: Xenograft testing, ip; assay type: in vivo, nude mice; settings: H-146, ip at MTD
Summary of the method: as §1

[9] = tested on: C26-G cells (gemcitabine resistant); test: Growth inhibition, SRB assay, 72 h exposure; assay type: cell-based, murine; settings: Mus musculus
Summary of the method: as §4

C26-A cells = test: Growth inhibition, SRB assay, 72 h exposure; assay type: cell-based, murine; settings: Mus musculus
MOLT4 cells = test: Growth inhibition with or without nucleoside transport inhibitors; assay type: cell-based, human; settings: for IC50: Homo sapiens
Summary of the method: as §3

A2780 cells = test: Growth inhibition, SRB assay, 72 h exposure; assay type: cell-based; settings: Homo sapiens, A2780, 72 h
Summary of the method: as §4

THX cells = test: Growth inhibition with or without nucleoside transport inhibitors; assay type: cell-based, human; settings: for IC50: Homo sapiens
Summary of the method: as §3

[10] = tested on: THX malignant melanoma xenograft; test: Xenograft testing, ip; assay type: in vivo, nude mice; settings: ip every third day for five doses at MTD
Summary of the method: as §1

[11] = tested on: human colon cancer xenograft Co6044; test: Xenograft testing, oral; assay type: in vivo, nude mice
[12] = Co6044, oral, days 1, 4 and 7, 20 mg/kg
[13] = Co6044, oral, days 1, 4 and 7, 40 mg/kg

Sequence of purified deoxycytidine deaminase (dCDA) (P32320 whole entry): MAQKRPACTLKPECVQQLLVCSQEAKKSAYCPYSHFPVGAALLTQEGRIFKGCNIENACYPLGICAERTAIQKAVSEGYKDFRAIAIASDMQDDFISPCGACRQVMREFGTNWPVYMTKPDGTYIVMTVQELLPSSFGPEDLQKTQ

- deamination as substrate of dCDA [1]: 312 pmol/hr/μl enzyme
SMILES: Nc1ccn([C@H]2C[C@H](O)[C@@H](CO)O2)c(=O)n1 [dCyd, deoxycytidine]

SMILES: Nc1ccn([C@@H]2O[C@H](CO)[C@@H](O)C2(F)F)c(=O)n1 [gemcitabine, 2′,2′-difluorodeoxycytidine]
- antitumor activity (in words) [2]: some activity
- Deaths [3]: 7/7
- IC50 (L1210/L5 cells): 1.9 ± 0.6 nM
- antitumor activity (in words) [4]: inactive
- IC50 [5]: 8800 ± 3600 nM
- IC50 (LOX cells; +Dipyridamole 4 μg/ml): 610 ± 220 nM
- IC50 (LOX cells; +NBMPR 100 μM): 1150 ± 60 nM
- IC50 (LOX cells; no transport inhibitor): 4.7 ± 1 nM
- IC50 (MOLT4/C8 cells; Molt4/C8, MOLT4/C8, +Dipyridamole 4 μg/ml): 7620 ± 590 nM
- IC50 (MOLT4/C8 cells; Molt4/C8, MOLT4/C8, +NBMPR 100 μM): 8310 ± 1200 nM
- IC50 (MOLT4/C8 cells; Molt4/C8, MOLT4/C8, no transport inhibitor): 460 ± 120 nM
- Deaths [6]: 4/9
- IC50 [7]: 185000 ± 108000 nM
- antitumor activity (in words) [8]: not active
- IC50 [9]: 20 ± 10 nM
- dFdU formed when dCyd and gemcitabine were added simultaneously ([1]; 500 μM each): 1,127 pmol/hr/μl enzyme
- deamination as substrate of dCDA [1]: 624 pmol/hr/μl enzyme
- IC50 (C26-A cells): 16 ± 4 nM
- IC50 (MOLT4 cells; MOLT-4, MOLT4, +Dipyridamole 4 μg/ml): 610 ± 260 nM
- IC50 (MOLT4 cells; MOLT-4, MOLT4, +NBMPR 100 μM): 820 ± 250 nM
- IC50 (MOLT4 cells; MOLT-4, MOLT4, no transport inhibitor): 3 ± 3.3 nM
- decrease in sensitivity by dipyridamole (MOLT4 cells; MOLT4, 4 μg/ml dipyridamole): 203 fold
- decrease in sensitivity by NBMPR (MOLT4 cells; MOLT4, 100 μM NBMPR): 273 fold
- IC50 (A2780 cells): 1.5 ± 0.6 nM
- decrease in sensitivity by dipyridamole (THX cells; 4 μg/ml dipyridamole): 115 fold
- decrease in sensitivity by NBMPR (THX cells; 100 μM NBMPR): 55 fold
- IC50 (THX cells; +Dipyridamole 4 μg/ml): 310 ± 130 nM
- IC50 (THX cells; +NBMPR 100 μM): 150 ± 50 nM
- IC50 (THX cells; no transport inhibitor): 2.7 ± 0.7 nM
- SGD [10]: > 6.25
- Deaths [11, 12]: 0/7
- Weight loss (%) [11, 12]: 0%
- Deaths [11, 13]: 5/7
- Maximal T/C (%) [11, 13]: 8%
- Weight loss (%) [11, 13]: 1%
- toxicity (in words) ([11]; Co6044 bearing mice, oral, at similar doses as the ip administration): very toxic
